Assay outcomes (PubChem)
KCNK9 block: inhibitors of human KCNK9 two-pore domain potassium channel | Q9NPC2 | 310,000 tested, 1.2% active | B-score at 10 µM | HEK293 KCNK9, FluxOR thallium flux fluorescence; stronger effect = lower value | AID 488922;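 active = ratio B-score over 3 SD below the library mean, with starting fluorescence within 5 SD of its mean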;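 also: negative B-score means less thallium flux so channel inhibition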
hERG protect: shields human hERG channel from block by proarrhythmic agents | CHO-hERG, FluxOR thallium flux, dofetilide IC70 present | activation (rescue from dofetilide block), less the hit threshold, % at 10 µM | 310,000 tested, 0.51% active | AID 1511;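 active = activation above the mean of controls blocked by dofetilide plus 5 SD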;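 also: thallium influx through hERG after potassium depolarization seen as dye fluorescence rise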
KCNQ1 inh: human KCNQ1 channel inhibition; P51787; CHO-K1 KCNQ1, FluxOR thallium flux fluorescence; stronger effect = higher value; B-score at 10 µM; 310,000 tested, 1.3% active;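 active = compounds whose thallium flux B-score, printed positive for inhibition, exceeds three library SD while starting fluorescence stays within three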;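 also: channel opened by potassium depolarization with thallium stimulus after 20 min compound exposure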
Kir21 block: blocks the mouse Kir2.1 inward-rectifier potassium channel; P35561; HEK293-Kir2.1, FluxOR thallium flux fluorescence; stronger effect = lower value; B-score at 10 µM; 310,000 tested, 0.85% active; AID 1672;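 active = fluorescence ratio B-score at or below minus 3 SD of library scores, with starting-brightness B-score within 2 SD, cut at about -4.2 in these data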;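 also: channel flux triggered by added potassium and thallium sulfate stimulus; B-score of peak minus minimum fluorescence over baseline after thallium stimulus; more negative B-score means stronger Kir2.1 block with less thallium influx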
KCNK3 inh: human KCNK3 channel inhibition, primary screen. O14649. 340,000 tested, 0.84% active. CHO-KCNK3 thallium flux, FluxOR fluorescence; stronger effect = lower value. B-score at 10 µM;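 active = B-score under library mean minus 4 SD, starting fluorescence ratio at most library mean plus 5 SD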;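 also: more negative B-score means stronger inhibition of thallium flux through KCNK3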
KCNQ1 pot: potentiates or activates the human KCNQ1 potassium channel | P51787 | CHO-K1 KCNQ1, thallium flux FluxOR fluorescence; stronger effect = higher value | B-score at 10 µM | 310,000 tested, 0.35% active | AID 2648;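 active = fluorescence ratio B-score, a plate-corrected score, at least three library SD, with initial intensity B-score within 5 SD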
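System: CHO-K1 cells stably expressing KCNQ1 / Medium: assay buffer for compound exposure, DMSO matched across wells / Reagent: thallium- and potassium-containing depolarizing buffer / Compound: one concentration, matched DMSO / Incubation: 20 min compound pretreatment at room temperature / Measured by: kinetic FluxOR fluorescence, 10 s baseline plus 110 s post-stimulus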
KCNQ1 inh valid: human KCNQ1 channel inhibition, validation assay; shares compounds with KCNQ1 inh; KCNQ1 cell line, FluxOR thallium flux fluorescence; inhibition, % at 10 µM; 1,600 tested, 93% active;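 active = primary screen active, with duplicate mean exceeding buffer control mean plus 3 SD of buffer wells, cut at about 28% in these data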
CHO Tl flux: activity in parental CHO cells lacking KCNQ1. shares compounds with KCNQ1 inh. parental CHO-K1, FluxOR thallium flux fluorescence ratio; stronger effect = lower value; zero means no signal rise above baseline. fluorescence ratio (Tl flux) at 10 µM. 1,600 tested, 21% active. AID 588366;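 active = mean of duplicate thallium-flux fluorescence ratios in parental host cells more than 5 SD below the buffer control mean, cut at about 0.38 in these data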;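 also: ratio is peak minus minimum fluorescence divided by baseline fluorescence; actives read low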
KCNQ1 APC inh: human KCNQ1 inhibition validated by electrophysiology; shares compounds with KCNQ1 inh; KCNQ1-CHO cells, automated patch clamp current; calls only at 10 µM; 490 tested, 20% active;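 active = KCNQ1 current drop exceeding 3 SD of negative control wells, seen in both duplicate runs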;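 also: steady state current during a 2 s step from -80 to +40 mV; negative values mean current inhibition and positive values mean potentiation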
KCNQ2 inh: selectivity of KCNQ1 inhibitors: inhibition of rat KCNQ2 channel; shares compounds with KCNQ1 inh; KCNQ2 cells, FluxOR thallium flux fluorescence; inhibition, % at 10 µM; 1,600 tested, 71% active; AID 651746;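 active = mean percent inhibition of the KCNQ2 thallium signal more than 5 SD above the buffer-only control wells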;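 also: KCNQ2 expressed in CHO cells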
Target sequence (O88943 whole entry, looked up): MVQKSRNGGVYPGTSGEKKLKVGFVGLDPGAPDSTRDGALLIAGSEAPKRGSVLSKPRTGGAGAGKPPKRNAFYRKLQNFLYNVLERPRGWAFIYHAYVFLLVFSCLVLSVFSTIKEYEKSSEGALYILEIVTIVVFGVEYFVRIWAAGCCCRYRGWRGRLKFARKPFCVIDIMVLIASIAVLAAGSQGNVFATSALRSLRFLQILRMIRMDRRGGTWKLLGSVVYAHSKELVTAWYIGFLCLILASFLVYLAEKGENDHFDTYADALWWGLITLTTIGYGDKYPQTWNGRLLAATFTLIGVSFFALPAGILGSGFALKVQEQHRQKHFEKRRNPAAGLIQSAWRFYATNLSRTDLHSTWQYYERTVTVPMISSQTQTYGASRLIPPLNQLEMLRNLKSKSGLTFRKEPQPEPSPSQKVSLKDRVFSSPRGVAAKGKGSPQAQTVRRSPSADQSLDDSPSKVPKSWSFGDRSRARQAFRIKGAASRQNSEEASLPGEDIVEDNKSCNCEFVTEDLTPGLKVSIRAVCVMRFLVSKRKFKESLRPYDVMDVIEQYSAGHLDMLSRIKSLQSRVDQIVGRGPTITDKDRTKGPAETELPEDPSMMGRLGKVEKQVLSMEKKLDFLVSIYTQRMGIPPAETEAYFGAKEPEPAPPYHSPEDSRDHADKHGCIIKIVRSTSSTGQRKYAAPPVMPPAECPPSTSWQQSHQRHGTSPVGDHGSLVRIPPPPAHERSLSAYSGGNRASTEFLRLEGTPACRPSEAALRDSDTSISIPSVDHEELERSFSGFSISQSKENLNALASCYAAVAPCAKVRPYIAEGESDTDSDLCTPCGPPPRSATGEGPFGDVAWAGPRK
KCNQ1-KCNE1 inh: human KCNQ1/KCNE1 inhibition in KCNQ1 specificity screen; KCNQ1/KCNE1 cells, FluxOR thallium flux fluorescence; shares compounds with KCNQ1 inh; AID 652147; inhibition, % at 10 µM; 1,600 tested, 77% active;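 active = mean percent inhibition of duplicate wells above the buffer-only control mean plus 3 SD of those controls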
Numbers stand for hits. The list is not random: actives were taken first. Their share in the collection is about 3.8%.

How did O=C(Nc1ccc(OC(F)F)c(Cl)c1)Nc1ccc2c(c1)OCO2 do in these assays?
KCNK9 block: inactive; hERG protect: inactive; KCNQ1 inh: 7; Kir21 block: inactive; KCNK3 inh: inactive; KCNQ1 pot: inactive; KCNQ1 inh valid: 83.5; CHO Tl flux: inactive; KCNQ2 inh: inactive; KCNQ1-KCNE1 inh: inactive

How did CCc1ccc(N(CC(=O)Nc2nc3ccc(C)cc3s2)S(=O)(=O)c2c(C)noc2C)cc1 do in these assays?
KCNK9 block: inactive; hERG protect: inactive; KCNQ1 inh: 9; Kir21 block: inactive; KCNK3 inh: inactive; KCNQ1 pot: inactive; KCNQ1 inh valid: 71.0; CHO Tl flux: inactive; KCNQ2 inh: 73.0%; KCNQ1-KCNE1 inh: 138.0%

How did O=S(=O)(O)c1nc2ccccc2[nH]1 do in these assays?
KCNK9 block: inactive; hERG protect: inactive; KCNQ1 inh: inactive; Kir21 block: inactive; KCNK3 inh: inactive; KCNQ1 pot: inactive

Results for O=C(Nc1cccc(-n2cnnn2)c1)c1ccncc1 ?
KCNK9 block: inactive; hERG protect: inactive; KCNQ1 inh: inactive; Kir21 block: inactive; KCNK3 inh: inactive; KCNQ1 pot: inactive

What do the screens show for `CCCCCCNC(=O)C(C#N)c1nc2ccccc2nc1N1CCCC1` (stereo not given)?
KCNK9 block: inactive; hERG protect: inactive; KCNQ1 inh: 9; Kir21 block: inactive; KCNK3 inh: inactive; KCNQ1 pot: inactive; KCNQ1 inh valid: active; CHO Tl flux: 0.2; KCNQ2 inh: inactive; KCNQ1-KCNE1 inh: inactive

How did CC(C)(C)c1cc(N)n2nc(C(C)(C)C)cc2n1 do in these assays?
KCNK9 block: inactive; hERG protect: inactive; KCNQ1 inh: 11; Kir21 block: inactive; KCNK3 inh: inactive; KCNQ1 pot: inactive; KCNQ1 inh valid: 96.5; CHO Tl flux: inactive; KCNQ1 APC inh: active; KCNQ2 inh: inactive; KCNQ1-KCNE1 inh: 122.5%

How did CC(C)Cc1nnc(NC(=O)c2cc(-c3ccccc3)nc3ccccc23)s1 do in these assays?
KCNK9 block: inactive; hERG protect: inactive; KCNQ1 inh: 6; Kir21 block: inactive; KCNK3 inh: inactive; KCNQ1 pot: inactive; KCNQ1 inh valid: 121.0; CHO Tl flux: inactive; KCNQ2 inh: 80.0%; KCNQ1-KCNE1 inh: 143.0%

How did CCOc1ccc(Cc2c(Cl)nc(N)nc2Cl)cc1 do in these assays?
KCNK9 block: inactive; hERG protect: inactive; KCNQ1 inh: inactive; Kir21 block: inactive; KCNK3 inh: inactive; KCNQ1 pot: inactive

What do the screens show for `COc1ccc(OCC(=O)Nc2ccccc2C(=O)Nc2ccc(C(=O)O)cc2)cc1`?
KCNK9 block: inactive; hERG protect: inactive; KCNQ1 inh: inactive; Kir21 block: inactive; KCNK3 inh: inactive; KCNQ1 pot: inactive

Results for CCS(=O)(=O)c1ccc2c(c1)N(S(C)(=O)=O)CC(C(=O)NC1CC1)O2 (stereo not given) ?
KCNK9 block: inactive; hERG protect: inactive; KCNQ1 inh: inactive; Kir21 block: inactive; KCNK3 inh: inactive; KCNQ1 pot: inactive

What do the screens show for `CNCCOc1ccccc1-c1ccccc1`?
KCNK9 block: inactive; hERG protect: inactive; KCNQ1 inh: inactive; Kir21 block: inactive; KCNK3 inh: inactive; KCNQ1 pot: inactive

What do the screens show for `CCC(=O)N(Cc1ccco1)c1nc(C(=O)Nc2ccc(Cl)cc2)c(C)s1`?
KCNK9 block: inactive; hERG protect: inactive; KCNQ1 inh: 9; Kir21 block: inactive; KCNK3 inh: inactive; KCNQ1 pot: inactive; KCNQ1 inh valid: 88; CHO Tl flux: inactive; KCNQ2 inh: 63%; KCNQ1-KCNE1 inh: 111%
